Experiment [1] deals with T1, Neuropilin-1 (Homo sapiens, UniProt O14786). Kind of experiment: Binding affinity to NRP1 in HUVEC assessed as ratio of phosphorylated ERK to total ERK at 50 uM by Western blot analysis. The format is cell-based. In a few lines:
(§1)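 HUVECs exposed to 50 µM compound; tuftsin as reference. Lysate protein (40 µg) resolved by SDS-PAGE and blotted to PVDF. Probed overnight at 4 °C for pAKT (Ser473), total AKT, pERK1/2 (Thr202/Tyr204) and total ERK1/2. ECL detection and densitometry. Phospho/total band ratio normalized to non-treated cells.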

The target in experiment [2] is T1, Neuropilin-1. The experiment is described as follows: Inhibition of biotinylated VEGF-A165 binding to recombinant NRP1 (unknown origin) measured after 2 hrs by competition binding assay. An outline of the steps:
(§2)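 Competition ELISA. Wells coated overnight at room temperature with recombinant chimeric NRP-1 or KDR in PBS, then blocked with 0.5% BSA/PBS for 1 h at 37 °C. Biotinylated VEGF-A165 (5 ng/mL, heparin-containing blocking buffer) incubated 2 h at room temperature with or without compound; unlabelled VEGF-A165 as positive control. Bound tracer detected with streptavidin-HRP, read at 450 nm. Three independent experiments, triplicates.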

The target in experiment [3] is T1, Neuropilin-1. Kind of experiment: Binding affinity to NRP1 in HUVEC assessed as increase in AKT phosphorylation at 50 uM by Western blot analysis. It counts as cell-based. In a few lines: as §1
In experiment [4] the target is T1, Neuropilin-1. Kind of experiment: Inhibition of biotinylated VEGF-A165 binding to recombinant NRP1 (unknown origin) at 100 uM measured after 2 hrs by competition binding assay relative to VEGF-A165. In a few lines: as §2

Activity calls are given as the source filed them. The calls are words filed in the database; no cut-off is given here. Peptide text beside a SMILES is read from it.

T1 sequence (O14786 whole entry): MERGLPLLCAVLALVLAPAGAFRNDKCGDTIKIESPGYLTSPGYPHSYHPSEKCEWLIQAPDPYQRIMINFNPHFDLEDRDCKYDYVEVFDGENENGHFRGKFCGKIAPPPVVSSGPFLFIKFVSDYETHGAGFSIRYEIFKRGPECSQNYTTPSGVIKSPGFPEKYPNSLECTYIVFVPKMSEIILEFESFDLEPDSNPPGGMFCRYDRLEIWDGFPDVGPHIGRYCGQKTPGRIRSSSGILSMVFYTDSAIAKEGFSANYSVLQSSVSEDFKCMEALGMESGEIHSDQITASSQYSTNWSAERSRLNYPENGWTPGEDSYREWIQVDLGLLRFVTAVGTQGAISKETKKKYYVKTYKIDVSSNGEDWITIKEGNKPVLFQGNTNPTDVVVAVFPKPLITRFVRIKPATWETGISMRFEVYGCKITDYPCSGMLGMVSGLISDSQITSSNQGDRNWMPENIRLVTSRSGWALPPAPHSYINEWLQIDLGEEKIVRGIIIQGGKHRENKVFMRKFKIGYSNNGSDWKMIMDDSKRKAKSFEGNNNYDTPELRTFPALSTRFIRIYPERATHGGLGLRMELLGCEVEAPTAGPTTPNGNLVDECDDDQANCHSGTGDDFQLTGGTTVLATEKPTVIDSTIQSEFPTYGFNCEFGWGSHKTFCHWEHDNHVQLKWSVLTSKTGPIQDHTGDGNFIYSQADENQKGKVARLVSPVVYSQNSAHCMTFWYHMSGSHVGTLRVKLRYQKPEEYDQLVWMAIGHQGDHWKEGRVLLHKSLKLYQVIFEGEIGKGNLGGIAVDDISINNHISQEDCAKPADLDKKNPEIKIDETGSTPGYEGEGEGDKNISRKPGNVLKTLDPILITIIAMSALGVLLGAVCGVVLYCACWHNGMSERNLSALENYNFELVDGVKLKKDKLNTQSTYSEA

As for `C[C@@H](O)[C@H](N)C(=O)N[C@@H](CCCCN)C(=O)N1CCC[C@H]1C(=O)N[C@@H](CCCNC(=N)N)C(=O)O` (H-TKPR-OH), the Ratio on Neuropilin-1 [1] amounted to 0.88. In addition, the IC50 on Neuropilin-1 [2] was found to be 25 µM. In addition, the outcome on Neuropilin-1 [3] was Active.

`CC1(C)O[C@@H]2[C@H](O1)[C@H](CN(CCCCCNC(=N)N)C(=N)N)O[C@@H]2CC(=O)NCCc1c[nH]c2ccccc12`: the inhibition at Neuropilin-1 [4] turned out to be 52%. The half-inhibitory concentration (IC50) on Neuropilin-1 [2] was found to be 120 µM.

For the compound `CC1(C)O[C@@H]2[C@H](O1)[C@H](CN(CCCCNC(=N)N)C(=N)N)O[C@@H]2CC(=O)NCCc1c[nH]c2ccccc12`, the inhibition at Neuropilin-1 [4] was 39%.

Regarding `N=C(N)NCCCc1cn(C[C@@H]2O[C@H](CC(=O)NCCc3c[nH]c4ccccc34)[C@H](O)[C@@H]2O)nn1`, the inhibition at Neuropilin-1 [4] was 4%.

As for `CC1(C)O[C@@H]2[C@H](O1)[C@H](Cn1cc(CCNC(=N)N)nn1)O[C@@H]2CC(=O)NCCc1c[nH]c2ccccc12`, the inhibition at Neuropilin-1 [4] was found to be 5%.

For the compound `CC1(C)O[C@@H]2[C@H](O1)[C@H](Cn1cc(CCCNC(=N)N)nn1)O[C@@H]2CC(=O)NCCc1c[nH]c2ccccc12`, the inhibition on Neuropilin-1 [4] was 18%.

For the compound `CC1(C)O[C@@H]2[C@H](O1)[C@H](CN(CCCNC(=N)N)C(=N)N)O[C@@H]2CC(=O)NCCc1c[nH]c2ccccc12`, on Neuropilin-1 [4], the inhibition came to 5%.

Take `N=C(N)NCCc1cn(C[C@@H]2O[C@H](CC(=O)NCCc3c[nH]c4ccccc34)[C@H](O)[C@@H]2O)nn1`: the inhibition on Neuropilin-1 [4] turned out to be 37%.

Take `CC1(C)O[C@@H]2[C@H](O1)[C@@H](CN(CCNC(=N)N)C(=N)N)O[C@@H]2CC(=O)NCCc1c[nH]c2ccccc12`: the inhibition on Neuropilin-1 [4] was found to be 26%.

(Values after ChEMBL document CHEMBL4428108, “Carbohydrate-based peptidomimetics targeting neuropilin-1: Synthesis, molecular docking study and in vitro biological activities” (Bioorg Med Chem, 2016).)
